Results published in ChEMBL document CHEMBL1141420, “Towards a new generation of potential antipsychotic agents combining D2 and 5-HT1A receptor activities” (J Med Chem, 2007).
Activity calls are given as the source filed them. No cut-off for these calls is given here.

Legend:
[1] = molecular target: T1, 5-hydroxytryptamine receptor 1A (Rattus norvegicus, UniProt P19327); assay: Displacement of [3H]OH-DPAT from rat cortex 5HT1A receptor
T1 sequence (P19327 whole entry): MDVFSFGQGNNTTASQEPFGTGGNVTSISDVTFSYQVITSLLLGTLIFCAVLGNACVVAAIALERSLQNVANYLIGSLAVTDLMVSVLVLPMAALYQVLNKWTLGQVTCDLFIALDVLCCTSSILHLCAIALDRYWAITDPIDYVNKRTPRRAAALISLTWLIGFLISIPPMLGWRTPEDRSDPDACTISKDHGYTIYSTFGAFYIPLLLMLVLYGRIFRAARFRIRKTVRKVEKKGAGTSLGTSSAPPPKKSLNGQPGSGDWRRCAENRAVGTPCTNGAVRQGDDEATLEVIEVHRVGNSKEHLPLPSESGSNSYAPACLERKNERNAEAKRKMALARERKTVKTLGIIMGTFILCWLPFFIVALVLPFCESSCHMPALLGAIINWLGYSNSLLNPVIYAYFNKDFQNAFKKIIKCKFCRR

[2] = molecular target: T2, 5-hydroxytryptamine receptor 1A (Homo sapiens) (UniProt P08908); assay: Agonist activity at human 5HT1A receptor in HeLa cells assessed as stimulation of [35S]GTPgammaS binding relative to serotonin; type: functional, cell-based
T2 sequence (whole entry): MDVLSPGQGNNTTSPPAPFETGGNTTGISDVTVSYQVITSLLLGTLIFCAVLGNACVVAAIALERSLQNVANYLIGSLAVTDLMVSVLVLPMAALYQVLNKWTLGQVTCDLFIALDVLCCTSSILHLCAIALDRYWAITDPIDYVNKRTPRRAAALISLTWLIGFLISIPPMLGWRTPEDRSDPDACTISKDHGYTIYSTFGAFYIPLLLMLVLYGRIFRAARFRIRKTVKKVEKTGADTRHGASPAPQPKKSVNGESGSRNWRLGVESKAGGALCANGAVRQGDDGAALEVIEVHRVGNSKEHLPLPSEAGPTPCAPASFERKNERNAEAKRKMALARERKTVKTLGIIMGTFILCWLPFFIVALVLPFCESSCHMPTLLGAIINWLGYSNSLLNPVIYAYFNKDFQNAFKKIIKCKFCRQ
In short: (§1)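 Membranes from HeLa cells expressing human 5-HT1A, prepared by homogenisation and 40 000 g spins in Hepes/EDTA, incubated with compound 1 h at 30 °C. [35S]GTPγS added at 0.1 nM final, then 30 min at 30 °C. Filtration and scintillation counting. Six concentrations from 10^-10 to 10^-5 M, triplicate, three experiments.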

[3] = system: Rattus norvegicus; assay: Normalizing effect on methylphenidate-induced behaviours in ip dosed rat after 30 min; type: functional; settings: for ED50: 0.5 h
In short: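 Rats given methylphenidate 40 mg/kg i.p. plus compound i.p. (10 mL/kg; doses as free base), seven per dose. Over 10 min starting 30 min after injection, locomotion, rearing, sniffing, gnawing and licking scored in 10 s observations repeated 10 times. Normalization judged against saline and methylphenidate controls.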

[4] = molecular target: D(2) dopamine receptor (Rattus norvegicus, UniProt P61169); assay: Displacement of [3H]YM-09151-2 from rat striatum D2 receptor
[5] = molecular target: T3, 5-hydroxytryptamine receptor 1A (Homo sapiens, UniProt P08908); assay: Agonist activity at human 5HT1A receptor in HeLa cells assessed as stimulation of [35S]GTP-gamma-S binding; type: functional, cell-based; in short: as §1
T3 sequence (P08908 whole entry): T2 sequence (whole entry)

[6] = molecular target: D(2) dopamine receptor (Rattus norvegicus) (UniProt P61169)
[7] = system: Rattus norvegicus; assay: Induction of flat body posture in ip dosed rat after 15 min; type: functional; settings: 0.25 h
In short: (§2)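 Rats given compound i.p. (10 mL/kg; doses as free base), five per dose, observed individually for 10 min from 15 min post-injection. LLR scored present if uninterrupted for ≥3 s, in 10 cycles; response was ≥1 positive score. FBP scored present only if seen over the whole period.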

[8] = system: Rattus norvegicus; assay: Induction of lower lip retraction in ip dosed rat after 15 min; type: functional; settings: 0.25 h; in short: as §2
[9] = system: Rattus norvegicus; assay: Induction of catalepsy in ip dosed rat after 60 min by crossed-leg position test; type: functional; settings: 1 h
In short: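 Rats dosed i.p. (10 mL/kg; doses as free base), seven per dose. From 60 min, hind limbs crossed over the ipsilateral forelimbs and time held recorded, up to 30 s. Repeated at 3 and 6 min and the three trials averaged. Incidence taken as catalepsy lasting 30 s.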

[10] = molecular target: 5-hydroxytryptamine receptor 2A (Rattus norvegicus, UniProt P14842); assay: Displacement of [3H]ketanserin from rat cortex 5HT2A receptor
[11] = system: Rattus norvegicus; assay: Induction of forepaw treading in rat at 40 mg/kg, ip; type: functional, organism-based; parameters: dose 40 mg/kg
[12] = system: Rattus norvegicus; assay: Ratio of ED50 for LLR induction to ED50 for normalization in ip dosed rat; type: functional
[13] = system: Rattus norvegicus; assay: Ratio of ED50 for catalepsy induction to ED50 for normalization in ip dosed rat; type: functional

5-hydroxytryptamine receptor 2A, sequence (P14842 whole entry): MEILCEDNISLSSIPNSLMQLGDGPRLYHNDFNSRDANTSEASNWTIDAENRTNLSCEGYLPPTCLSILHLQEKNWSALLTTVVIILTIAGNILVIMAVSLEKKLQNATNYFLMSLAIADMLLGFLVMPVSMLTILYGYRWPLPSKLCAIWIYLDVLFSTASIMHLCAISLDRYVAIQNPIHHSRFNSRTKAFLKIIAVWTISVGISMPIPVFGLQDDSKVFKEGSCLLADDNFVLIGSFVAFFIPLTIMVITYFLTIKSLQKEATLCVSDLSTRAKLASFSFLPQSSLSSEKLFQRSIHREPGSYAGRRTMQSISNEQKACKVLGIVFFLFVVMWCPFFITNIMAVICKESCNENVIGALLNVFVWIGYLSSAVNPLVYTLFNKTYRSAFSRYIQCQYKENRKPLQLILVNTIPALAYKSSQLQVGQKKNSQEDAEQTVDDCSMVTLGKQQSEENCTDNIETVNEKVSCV
D(2) dopamine receptor, sequence (P61169 whole entry): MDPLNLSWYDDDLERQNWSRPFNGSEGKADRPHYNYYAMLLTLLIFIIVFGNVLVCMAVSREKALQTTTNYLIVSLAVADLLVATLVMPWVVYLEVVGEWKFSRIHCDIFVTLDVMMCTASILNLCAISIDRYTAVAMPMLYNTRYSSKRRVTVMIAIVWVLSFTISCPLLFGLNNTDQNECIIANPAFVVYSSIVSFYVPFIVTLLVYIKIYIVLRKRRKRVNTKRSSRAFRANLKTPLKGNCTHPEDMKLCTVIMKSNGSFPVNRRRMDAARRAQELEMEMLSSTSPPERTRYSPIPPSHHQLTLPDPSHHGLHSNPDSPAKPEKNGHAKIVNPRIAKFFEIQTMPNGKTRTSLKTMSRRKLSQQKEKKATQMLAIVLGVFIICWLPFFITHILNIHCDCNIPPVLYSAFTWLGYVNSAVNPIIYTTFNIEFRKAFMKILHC
D(2) dopamine receptor (Rattus norvegicus), sequence (P61169 whole entry): as above

Compound	Ki [1] [nM]	Emax [2] [%]	Activity [3]	Ki [4] [nM]	EC50 [5] [nM]	pKb [6]	ED50 [7] [mg/kg]	ED50 [3] [mg/kg]	ED50 [8] [mg/kg]	ED50 [9] [mg/kg]	Ki [10] [nM]	Activity [11]	Ratio ED50 [12]	Ratio ED50 [13]
CC1(C)Oc2cccc(OCCNCc3cccc(C4=CCCC4)c3)c2O1	9.55	90.6	Active	1.23	24.5	–	–	–	–	–	–	–	–	–
Fc1ccc(-c2cncc(CN3CCN(c4cccc5c4OCCO5)CC3)c2)cc1 [ADOPRAZINE]	2.29	45.3	–	–	5.89	7.81	1.7	1.4	0.32	> 40	724	–	–	–
C1=C(c2cccc(CNCCOc3cccc4c3OCCO4)c2)CCC1	1.7	68.9	Active	0.776	6.46	–	–	–	–	–	–	–	–	–
CCCN(CCC)C1CCc2cccc(O)c2C1 (stereo unspecified) [8-OH-DPAT]	–	82	–	–	–	–	0.28	> 10	0.09	> 10	–	–	–	–
O=c1[nH]c2cccc(N3CCN(Cc4cccc(-c5ccccc5)c4)CC3)c2o1 [BIFEPRUNOX]	64.6	60.8	–	1.55	324	–	–	–	–	–	3310	–	–	–
CC(C)Oc1ccccc1OCCNCc1cccc(C2CC2)c1	61.7	–	–	0.603	> 10000	–	–	–	–	–	110	–	–	–
CC1(C)COc2c(OCCNCc3cccc(C4=CCCC4)c3)cccc21	42.7	72.4	Active	0.813	112	–	–	–	–	–	–	–	–	–
CC(C)Oc1ccccc1OCCNCc1cccc(-c2cccs2)c1	46.8	–	–	0.562	> 10000	–	–	–	–	–	562	–	–	–
C1=C(c2cccc(CNCCOc3cccc4c3OCO4)c2)CCC1	20.9	70.7	–	2.57	135	–	–	–	–	–	–	–	–	–
CC1(C)Cc2cccc(OCCNCc3cncc(C4=CCCC4)c3)c2O1	0.955	72.4	–	0.275	2.88	9.29	4.7	0.29	1.8	> 40	–	inactive	6.2	>137
CC(C)Oc1ccccc1OCCNCc1cccc(-c2ccccc2)c1	26.3	73.9	–	0.195	1410	–	–	–	–	–	724	–	–	–
CC1(C)Cc2cccc(OCCNCc3cccc(C4=CCCC4)c3)c2O1	5.75	85.6	–	0.417	10	8.29	32	1.1	8.3	> 40	–	inactive	7.5	>36
C1=C(c2cncc(CNCCOc3cccc4c3OC3(CC3)C4)c2)CCC1	3.63	78.5	Active	0.447	2.63	–	–	–	–	–	–	–	–	–
O=C(CCCN1CCC(O)(c2ccc(Cl)cc2)CC1)c1ccc(F)cc1 [HALOPERIDOL]	–	–	–	–	–	–	–	0.31	–	0.3	–	–	–	–
CC(C)Oc1ccccc1OCCNCc1cccc(C2=CCCCC2)c1	12.3	69.8	–	1.55	46.8	–	–	–	–	–	191	–	–	–
CCC1(C)Cc2cccc(OCCNCc3cccc(C4=CCCC4)c3)c2O1 (stereo unspecified)	5.5	77.7	Active	11.5	32.4	–	–	–	–	–	–	–	–	–
CC(C)Oc1ccccc1OCCNCc1cccc(C2=CCCCCC2)c1	22.9	86.5	–	3.09	1550	–	–	–	–	–	1050	–	–	–
C1=C(c2cccc(CNCCOc3cccc4c3OC3(CC3)C4)c2)CCC1	6.17	93.8	Active	1.12	33.9	–	–	–	–	–	–	–	–	–
CC(C)Oc1ccccc1OCCNCc1cccc(-c2ccsc2)c1	34.7	47.7	–	0.275	67.6	–	–	–	–	–	347	–	–	–
Fc1ccc(-c2cncc(CNC[C@H]3CCc4ccccc4O3)c2)cc1 [SARIZOTAN]	2.24	66.5	–	19.1	77.6	–	–	–	–	–	2140	–	–	–
CC(C)Oc1ccccc1OCCNCc1cccc(-c2ccco2)c1	67.6	–	–	0.339	> 10000	–	–	–	–	–	372	–	–	–
CC(C)Oc1ccccc1OCCNCc1cccc(C2=CCCC2)c1	29.5	54	–	0.501	69.2	–	–	–	–	–	646	–	–	–
CC(C)Oc1ccccc1OCCNCc1cccc(C2CCCC2)c1	16.6	71.2	–	0.562	195	–	–	–	–	–	302	–	–	–
